This passage reports IC50 results from ChEMBL document CHEMBL2202981, “Synthesis and cytotoxicity evaluation of highly functionalized pyranochromenes and pyranopyrans” (Bioorg Med Chem Lett, 2012).

Type in all cases: functional, cell-based
In one assay the test system is A549. Put plainly: Cytotoxicity against human A549 cells by MTT assay.
Another assay concerns MDA-MB-231. Put plainly: Cytotoxicity against human MDA-MB-231 cells by MTT assay. The essentials:
(§1)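 MTT assay on four human tumour lines: A549 (alveolar adenocarcinoma epithelial), HeLa (cervical cancer), MDA-MB-231 and MCF7 (breast adenocarcinoma). Dose-response curves were plotted from absorbance data, and IC50 was calculated from them. Each value is the average of two independent experiments.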
Background: Formazan colour is commonly taken as a measure of viable cells.

The test system of another assay is MCF7. Put plainly: Cytotoxicity against human MCF7 cells by MTT assay. An outline of the steps: as §1
Another assay has as its system HeLa. Put plainly: Cytotoxicity against human HeLa cells by MTT assay. The essentials: as §1
[1] abbreviates: Homo sapiens, MDA-MB-231, read-out: IC50.
[2] abbreviates: Homo sapiens, MCF7, read-out: IC50.
The mark [3] stands for this setting: Homo sapiens, HeLa, read-out: IC50.
Where [4] appears, read: Homo sapiens, A549, read-out: IC50.

A value given as a limit tells only on which side of the number the result lay.

As to `CCOC(=O)C1C(c2ccc(O)c(OC)c2)c2c(c3ccccc3oc2=O)OC1(O)C(F)(F)F` (racemic), the IC50 result in the assay on A549 (a549), in the assay on MDA-MB-231 (mda-mb-231), in the assay on MCF7 (mcf7) and in the assay on HeLa (hela) was “Not Active” in each case.
For `CCOC(=O)C1C(c2ccc(F)cc2)c2c(c3cc(F)ccc3oc2=O)OC1(O)C(F)(F)F` (racemic), the IC50 entry in the assay on A549 (a549), with MDA-MB-231 (mda-mb-231), with MCF7 (mcf7) and in the assay with HeLa (hela) was “Not Active” in each case.
With `CCOC(=O)C1C(c2cccnc2)c2c(c3ccccc3oc2=O)OC1(O)C(F)(F)F` (racemic), the IC50 entry in the assay with A549 (a549), in the assay with MDA-MB-231 (mda-mb-231), with MCF7 (mcf7) and in the assay on HeLa (hela) was “Not Active” each time.
For the compound `CCOC(=O)C1C(c2ccc(C#N)cc2)c2c(c3ccccc3oc2=O)OC1(O)C(F)(F)F` (racemic), the IC50 entry with A549 (a549), in the assay on MDA-MB-231 (mda-mb-231), in the assay on MCF7 (mcf7) and with HeLa (hela) was “Not Active” in each case.
In the case of `CCOC(=O)C1C(c2ccc(F)cc2)c2c(c3ccccc3oc2=O)OC1(O)C(F)(F)F` (racemic), the IC50 (as a rule, the concentration that gives 50% inhibition) in the assay with A549 (a549) is “Not Active”; with MDA-MB-231 (setting [1]), 11.3 µM; with MCF7 (setting [2]) it was 7.67 µM; in the assay on HeLa (setting [3]), 11 µM.
For the compound `CCOC(=O)C1C(c2ccc(OC)cc2)c2c(c3ccccc3oc2=O)OC1(O)C(F)(F)F` (racemic), the IC50 with A549 (setting [4]) is 82.4 µM; in the assay on MDA-MB-231 (setting [1]), 2.2 µM; in the assay on MCF7 (setting [2]) it was 71.7 µM; in the assay with HeLa (setting [3]), 11.2 µM.
Consider `CCOC(=O)C1C(c2ccc(O)cc2)c2c(c3cc(F)ccc3oc2=O)OC1(O)C(F)(F)F` (racemic), for which the IC50 in the assay on A549 (setting [4]) was determined as 33.9 µM; with MDA-MB-231 (setting [1]) it was 6.61 µM; with MCF7 (setting [2]), 6.54 µM; with HeLa (setting [3]), 11.5 µM.
As for `CCOC(=O)C1C(c2ccc([N+](=O)[O-])cc2)c2c(c3cc(F)ccc3oc2=O)OC1(O)C(F)(F)F` (racemic), the IC50 result in the assay on A549 (a549), in the assay with MDA-MB-231 (mda-mb-231), with MCF7 (mcf7) and in the assay with HeLa (hela) was “Not Active” throughout.
Regarding `CCOC(=O)C1C(c2ccc(O)cc2)c2c(c3ccccc3oc2=O)OC1(O)C(F)(F)F` (racemic), the IC50 entry in the assay on A549 (a549), in the assay with MDA-MB-231 (mda-mb-231), with MCF7 (mcf7) and with HeLa (hela) was “Not Active” in each case.
For `CCOC(=O)C1C(c2ccc(OC)c(OC)c2)c2c(c3ccccc3oc2=O)OC1(O)C(F)(F)F` (racemic), the IC50 in the assay with A549 (setting [4]) stood at 34.3 µM; in the assay with MDA-MB-231 (setting [1]), 7.71 µM; in the assay with MCF7 (setting [2]), 53.9 µM; with HeLa (setting [3]), 87 µM.
On to `COc1cccc2c1C(=O)c1c(O)c3c(c(O)c1C2=O)C[C@@](O)(C(=O)CO)C[C@@H]3O[C@H]1C[C@H](N)[C@H](O)[C@H](C)O1` [DOXORUBICIN], for which the IC50 in the assay on MDA-MB-231 (setting [1]) and in the assay with HeLa (setting [3]) was less than 1 µM each time.
Take `CCOC(=O)C1C(c2ccc(O)cc2)c2oc(CO)cc(=O)c2OC1(O)C(F)(F)F` (racemic): the IC50 entry in the assay with A549 (a549), in the assay with MDA-MB-231 (mda-mb-231), in the assay with MCF7 (mcf7) and with HeLa (hela) was “Not Active” in each case.
Take `CCOC(=O)C1C(c2ccc(C(C)C)cc2)c2c(c3ccccc3oc2=O)OC1(O)C(F)(F)F` (racemic): the IC50 entry with A549 (a549), in the assay on MDA-MB-231 (mda-mb-231), in the assay with MCF7 (mcf7) and in the assay with HeLa (hela) was “Not Active” in each case.
As for `CCOC(=O)C1C(c2ccc(C)cc2)c2oc(CO)cc(=O)c2OC1(O)C(F)(F)F` (racemic), the IC50 entry with A549 (a549), in the assay on MDA-MB-231 (mda-mb-231), with MCF7 (mcf7) and with HeLa (hela) was “Not Active” in each case.
As to `CCOC(=O)C1C(c2ccc(OC)cc2)c2oc(CO)cc(=O)c2OC1(O)C(F)(F)F` (racemic), the IC50 entry in the assay on A549 (a549), in the assay on MDA-MB-231 (mda-mb-231), in the assay with MCF7 (mcf7) and with HeLa (hela) was “Not Active” in each case.
With `CCOC(=O)C1C(c2ccc(C#N)cc2)c2c(c3cc(F)ccc3oc2=O)OC1(O)C(F)(F)F` (racemic), the IC50 entry with A549 (a549), in the assay with MDA-MB-231 (mda-mb-231), in the assay on MCF7 (mcf7) and in the assay on HeLa (hela) was “Not Active” in each case.
